{"data": "Experimental data of several laboratories", "SLC18A2": "Synaptic vesicular amine transporter (SLC18A2, Homo sapiens, UniProt Q05940)", "gag-pol reverse transcriptase": "Gag-Pol polyprotein, reverse transcriptase (gag-pol, Human immunodeficiency virus 1, UniProt P03366)", "HTR3A": "5-hydroxytryptamine receptor 3A (HTR3A, Homo sapiens, UniProt P46098)", "LATS1": "Serine/threonine-protein kinase LATS1 (LATS1, Homo sapiens, UniProt O95835)", "ACKR3": "Atypical chemokine receptor 3 (ACKR3, Homo sapiens, UniProt P25106)", "CA2": "Carbonic anhydrase 2 (CA2, Homo sapiens, UniProt P00918)", "CYP2C19": "Cytochrome P450 2C19 (CYP2C19, Homo sapiens, UniProt P33261)", "UGT1A4": "UDP-glucuronosyltransferase 1A4 (UGT1A4, Homo sapiens, UniProt P22310)", "CA1": "Carbonic anhydrase 1 (CA1, Homo sapiens, UniProt P00915)", "note": "Lines come from different studies, so protocols differ."}
{"target": "SLC18A2", "assay": "transporter uptake, inhibitor", "IC50 [µM]": 8.2, "Structure (SMILES)": "CNC(=O)c1ccccc1Sc1ccc2c(/C=C/c3ccccn3)n[nH]c2c1"}
{"target": "gag-pol reverse transcriptase", "assay": "enzyme activity, inhibitor", "IC50 [µM]": "> 100", "Structure (SMILES)": "CCOC(=O)c1c(N(CC)CC)c2c([nH]c1=O)CCC2"}
{"target": "HTR3A", "assay": "ion current", "IC50 [µM]": 3.48, "Structure (SMILES)": "CN1CCC(CNc2ccc3ncc(-c4cccc(OC(F)(F)F)c4)n3n2)CC1"}
{"target": "Transcriptional activator protein LasR (lasR, Pseudomonas aeruginosa, UniProt P25084)", "assay": "reporter gene, antagonist", "IC50 [µM]": 1.1, "Structure (SMILES)": "CCCCCCCCCC(=O)CC(=O)Nc1ccccc1"}
{"target": "gag-pol reverse transcriptase", "assay": "enzyme activity, inhibitor", "IC50 [µM]": "> 100", "Structure (SMILES)": "CCOC(=O)c1c(NCCCCN)c2c([nH]c1=O)CCC2"}
{"target": "LATS1", "assay": "enzyme activity, inhibitor, radiometric", "IC50 [µM]": 0.0018, "Structure (SMILES)": "Cc1cc(-c2ccnc3[nH]cc(F)c23)cc(F)c1[C@@]1(O)[C@H](C)CN(C(=O)CN)C[C@@H]1C"}
{"target": "ACKR3", "assay": "ligand displacement, BRET", "IC50 [µM]": 0.0631, "Structure (SMILES)": "CC(C)(C)NC(=O)C1CCN(Cc2cccc(NC(=O)c3ccc(F)cc3)c2)CC1"}
{"target": "SLC18A2", "assay": "transporter uptake, inhibitor", "IC50 [µM]": 0.146, "Structure (SMILES)": "COc1cc2nc(N3CCN(C(=O)c4ccco4)[C@H]4CCCC[C@H]43)nc(N)c2cc1OC (racemic)"}
{"target": "CA2", "assay": "enzyme activity, inhibitor, absorbance", "setting": "pH 7.4", "IC50 [µM]": 28.4, "Structure (SMILES)": "CC(C)(C(=O)O)c1ccc(C(O)CCCN2CCC(C(O)(c3ccccc3)c3ccccc3)CC2)cc1 (stereo not drawn)"}
{"target": "ACKR3", "assay": "ligand displacement, BRET", "IC50 [µM]": "> 10", "Structure (SMILES)": "CC(C)(C)NC(=O)C1CCN(Cc2cccc(/N=N/c3ccc(C(F)(F)F)cc3)c2)CC1"}
{"target": "gag-pol reverse transcriptase", "assay": "enzyme activity, inhibitor", "IC50 [µM]": "> 100", "Structure (SMILES)": "CCCCCNc1c2c([nH]c(=O)c1C(=O)OCC)CCC2"}
{"target": "CYP2C19", "assay": "enzyme activity, inhibitor", "test system": "human, liver microsomes", "IC50 [µM]": 3.3, "Structure (SMILES)": "OCc1ccc(-c2nn(Cc3ccccc3)c3ccccc23)o1"}
{"target": "gag-pol reverse transcriptase", "assay": "enzyme activity, inhibitor", "IC50 [µM]": "> 100", "Structure (SMILES)": "CCOC(=O)c1c(NCCCN)c2c([nH]c1=O)CCC2"}
{"target": "LATS1", "assay": "target engagement in cells, BRET", "IC50 [µM]": 8.87, "Structure (SMILES)": "Clc1ccc(C2(c3ccc(-c4cn[nH]c4)cc3)CCNCC2)cc1"}
{"target": "SLC18A2", "assay": "transporter uptake, inhibitor", "IC50 [µM]": 2.19, "Structure (SMILES)": "O=C1CC2(CCCC2)CC(=O)N1CCCCN1CCN(c2ncccn2)CC1"}
{"target": "gag-pol reverse transcriptase", "assay": "enzyme activity, inhibitor", "IC50 [µM]": "> 100", "Structure (SMILES)": "CCCCNc1c2c([nH]c(=O)c1C(=O)OCC)CCC2"}
{"target": "UGT1A4", "assay": "enzyme activity, inhibitor", "test system": "human, liver microsomes", "IC50 [µM]": 4.21, "Structure (SMILES)": "C=C(C)[C@@H]1CC[C@]2(C(=O)O)CC[C@]3(C)[C@H](CC[C@@H]4[C@@]5(C)CC[C@H](O)C(C)(C)[C@@H]5CC[C@]43C)[C@@H]12"}
{"target": "SLC18A2", "assay": "transporter uptake, inhibitor", "IC50 [µM]": 4.04, "Structure (SMILES)": "CC(C)Nc1cccnc1N1CCN(C(=O)c2cc3cc(NS(C)(=O)=O)ccc3[nH]2)CC1"}
{"target": "CA1", "assay": "enzyme activity, inhibitor, absorbance", "setting": "pH 7.4", "IC50 [µM]": 11.9, "Structure (SMILES)": "CCOC(=O)N1CCC(=C2c3ccc(Cl)cc3CCc3cccnc32)CC1"}
{"target": "CYP2C19", "assay": "enzyme activity, inhibitor", "test system": "human, liver microsomes", "setting": "30 min", "IC50 [µM]": 31.5, "Structure (SMILES)": "Cc1ccc(OCC(=O)N[C@@H](Cc2c[nH]c3ccccc23)C(=O)OC(C)C)cc1"}
{"target": "LATS1", "assay": "target engagement in cells, BRET", "IC50 [µM]": 0.518, "Structure (SMILES)": "C[C@@H]1CNC[C@H](C)[C@@]1(O)c1ccc(-c2ccnc3[nH]cc(F)c23)cc1"}
{"target": "UGT1A4", "assay": "enzyme activity, inhibitor", "test system": "human, liver microsomes", "IC50 [µM]": 2.23, "Structure (SMILES)": "C[C@@H]1CC[C@@]2(OC1)O[C@H]1C[C@H]3[C@@H]4CC[C@H]5C[C@@H](O)CC[C@]5(C)[C@H]4CC(=O)[C@]3(C)[C@H]1[C@@H]2C"}
{"target": "LATS1", "assay": "target engagement in cells, BRET", "IC50 [µM]": 17.1, "Structure (SMILES)": "OC1(c2ccc(-c3ccnc4[nH]cc(F)c34)cc2)CCNCC1"}
{"target": "CA1", "assay": "enzyme activity, inhibitor, absorbance", "setting": "pH 7.4", "IC50 [µM]": 12.4, "Structure (SMILES)": "O=c1[nH]c(=O)n([C@H]2C[C@H](O)[C@@H](CO)O2)cc1/C=C/Br"}
{"target": "gag-pol reverse transcriptase", "assay": "enzyme activity, inhibitor", "IC50 [µM]": 76.4, "Structure (SMILES)": "CCCNc1c2c([nH]c(=O)c1C(=O)OCC)CCC2"}
{"target": "LATS1", "assay": "enzyme activity, inhibitor, radiometric", "IC50 [µM]": 0.011, "Structure (SMILES)": "OC1(c2ccc(-c3ccnc4[nH]cc(F)c34)cc2)CCNC1 (stereo not drawn)"}
{"target": "CA1", "assay": "enzyme activity, inhibitor, absorbance", "setting": "pH 7.4", "IC50 [µM]": 18.4, "Structure (SMILES)": "Cn1cnc([N+](=O)[O-])c1Sc1ncnc2nc[nH]c12"}
{"target": "gag-pol reverse transcriptase", "assay": "enzyme activity, inhibitor", "IC50 [µM]": "> 100", "Structure (SMILES)": "C=CCCCNc1c2c([nH]c(=O)c1C(=O)OCC)CCC2"}
{"target": "LATS1", "assay": "target engagement in cells, BRET", "IC50 [µM]": 7.09, "Structure (SMILES)": "OC1(c2ccc(-c3ccnc4[nH]cc(F)c34)cc2)CCCNCC1 (stereo not drawn)"}
{"target": "CYP2C19", "assay": "enzyme activity, inhibitor, fluorescence", "setting": "pH 8", "IC50 [µM]": 0.023, "Structure (SMILES)": "CN(C)C(=O)c1cc2cnc(Nc3ccc(-c4ccc5c(=O)cc(N6CCOCC6)oc5c4)cc3)nc2n1C1CCCC1"}
{"target": "HTR3A", "assay": "ion current", "IC50 [µM]": 4.35, "Structure (SMILES)": "NC(=O)c1nnn(Cc2cc(Cl)c(C(=O)c3ccc(Cl)cc3)c(Cl)c2)c1N"}
{"target": "CA2", "assay": "enzyme activity, inhibitor, absorbance", "setting": "pH 7.4", "IC50 [µM]": 15, "Structure (SMILES)": "Nc1ccc(S(=O)(=O)c2ccc(N)cc2)cc1"}
{"target": "SLC18A2", "assay": "transporter uptake, inhibitor, radiometric", "setting": "cell membranes", "IC50 [µM]": 0.53, "Structure (SMILES)": "COc1cc2c(cc1OC)[C@H]1C[C@@H](OC(=O)[C@@H](N)C(C)C)[C@H](CC(C)C)CN1CC2"}
{"target": "Receptor tyrosine-protein kinase erbB-2 (ERBB2, Homo sapiens, UniProt P04626)", "assay": "enzyme activity, inhibitor, TR-FRET", "IC50 [µM]": "< 0.0005", "Structure (SMILES)": "COc1c(Cl)cccc1Nc1c(-c2ccncc2OC[C@@H]2COCCO2)[nH]c2c1C(=O)NCC2"}
{"target": "LATS1", "assay": "enzyme activity, inhibitor, radiometric", "IC50 [µM]": 0.0059, "Structure (SMILES)": "Cc1cc(-c2ccnc3[nH]cc(F)c23)cc(F)c1[C@@]1(O)[C@H](C)CN(C2COC2)C[C@@H]1C"}
{"target": "CA1", "assay": "enzyme activity, inhibitor, absorbance", "setting": "pH 7.4", "IC50 [µM]": 11.1, "Structure (SMILES)": "OC(Cn1cncn1)(Cn1cncn1)c1ccc(F)cc1F"}
{"target": "LATS1", "assay": "target engagement in cells, BRET", "IC50 [µM]": 2.21, "Structure (SMILES)": "CC1CNCCC1(O)c1ccc(-c2ccnc3[nH]cc(F)c23)cc1 (stereo not drawn)"}
{"target": "Sodium channel protein type 2 subunit alpha (SCN2A, Homo sapiens, UniProt Q99250)", "assay": "ion current, inhibitor, patch clamp", "IC50 [µM]": 1.61, "Structure (SMILES)": "CC(C)=CCC/C(C)=C/CC/C(C)=C/Cc1c(O)cc(C)c(C(=O)O)c1O"}
{"target": "CA1", "assay": "enzyme activity, inhibitor, absorbance", "setting": "pH 7.4", "IC50 [µM]": 30.3, "Structure (SMILES)": "CN(C/C=C/C#CC(C)(C)C)Cc1cccc2ccccc12"}
{"target": "SLC18A2", "assay": "transporter uptake, inhibitor", "IC50 [µM]": 2.34, "Structure (SMILES)": "OCCN1CCN(CCCN2c3ccccc3Sc3ccc(C(F)(F)F)cc32)CC1"}
{"target": "ACKR3", "assay": "ligand displacement, BRET", "IC50 [µM]": 1, "Structure (SMILES)": "CC(C)(C)NC(=O)C1CCN(Cc2cccc(/N=N/c3ccccc3)c2)CC1"}
{"target": "SLC18A2", "assay": "transporter uptake, inhibitor", "IC50 [µM]": 2.75, "Structure (SMILES)": "CNCCC(Oc1ccc(C(F)(F)F)cc1)c1ccccc1 (stereo not drawn)"}
{"target": "gag-pol reverse transcriptase", "assay": "enzyme activity, inhibitor", "IC50 [µM]": "> 100", "Structure (SMILES)": "CCOC(=O)c1c(NCCO)c2c([nH]c1=O)CCC2"}
{"target": "CA1", "assay": "enzyme activity, inhibitor, absorbance", "setting": "pH 7.4", "IC50 [µM]": 12.8, "Structure (SMILES)": "CC(C)[C@H](N)C(=O)OCCOCn1cnc2c(=O)[nH]c(N)nc21"}
{"target": "SLC18A2", "assay": "transporter uptake, inhibitor", "IC50 [µM]": 0.022, "Structure (SMILES)": "COc1cc2c(N)nc(N3CCN(C(=O)OCC(C)(C)O)CC3)nc2c(OC)c1OC"}
